What is called MIC is the lowest concentration found to suppress growth.

In one experiment the test system is C. albicans ATCC 64124. Conditions: strain B; azoles; previously reported; cited from earlier work.
The test system of experiment [1] is C. albicans ATCC MYA-2876(S). Conditions: strain C; azoles; previously reported; cited from earlier work.
Experiment [2] concerns C. albicans ATCC 90819(R). The settings on record: strain D; azoles; previously reported; cited from earlier work.
Experiment [3] concerns C. albicans ATCC MYA-2310(S). The settings on record: strain E; azoles; previously reported; cited from earlier work.
For experiment [4], the system named is C. albicans ATCC 10231 (strain A). The experiment is described as follows: ROS induction assay. In kind it is cell-based, Candida albicans. Conditions: 1× and 2× MIC, 1-h treatment; H2O2 1 mM. Summed up: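 C. albicans ATCC 10231 cells were incubated 1 h at 37 °C with test compound at 1× or 2× MIC, with no drug (negative control), or with 1 mM H₂O₂ (positive control). DCFH-DA (40 µg/mL) was then added. ROS were detected and imaged by fluorescence microscopy.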

In experiment [5] the test system is Aspergillus flavus ATCC MYA-3631. The experiment in a line: MIC, broth dilution, strain K. Conditions: Aspergillus flavus. In kind it is cell-based. (In general: In broth dilution the organism is exposed to a series of concentrations in liquid medium.)
For experiment [6], the system named is Aspergillus terreus ATCC MYA-3633. The experiment is described as follows: MIC, broth dilution, strain M. Conditions: Aspergillus terreus. In kind it is cell-based.
Experiment [7] concerns Candida albicans ATCC 10231. The settings on record: strain A; azoles; previously reported; cited from earlier work.
Experiment [8] concerns C. albicans ATCC MYA-1237(R). The settings on record: strain F; azoles; previously reported; cited from earlier work.
In experiment [9] the test system is C. albicans ATCC MYA-1003(R). The settings on record: strain G; azoles; previously reported; cited from earlier work.
The test system of experiment [10] is Aspergillus nidulans ATCC 38163. Conditions: strain L; previously reported; cited from earlier work.
The mark [11] stands for this setting: read-out: MIC (MIC-0) in µM (parentheses).

Values after ≈ are worked out from the molar mass of the structure shown. Read-outs that look alike come from different tables or passages of the source.

With `OC(Cn1cncn1)(Cn1cncn1)c1ccc(F)cc1F` [FLC, fluconazole], the “MIC (MIC-2)” value was above 125 µg/mL with C. albicans ATCC 64124, 15.6 µg/mL (≈ 50.9 µM) in experiment [1], above 125 µg/mL in experiment [2] and above 125 µg/mL in experiment [3]. In addition, the “MIC (MIC-2) in µM (parentheses)” value in the experiment on C. albicans ATCC 64124 is above 408 µM; in experiment [1], 51.0 µM (≈ 15.6 µg/mL); in experiment [2] it was above 408 µM; in [3], above 408 µM.

Consider `OO` [H2O2], for which the “ROS induction (DCFH-DA fluorescence)” value in experiment [4] is on record as “highly fluorescent”.

Take `CCC(C)n1ncn(-c2ccc(N3CCN(c4ccc(OCC5COC(Cn6cncn6)(c6ccc(Cl)cc6Cl)O5)cc4)CC3)cc2)c1=O` (stereo not shown) [ITC, itraconazole]: the MIC in experiment [5] (read-out: MIC (MIC-0)) is 0.48 µg/mL; in experiment [5] (setting [11]) it was 0.68 µM; in [6] (read-out: MIC (MIC-0)), 0.975 µg/mL; in [6] (setting [11]), 1.38 µM. Moreover, the “MIC (MIC-2)” value is listed as 0.5 µg/mL (≈ 0.709 µM) in [7]; above 62.5 µg/mL in the experiment with C. albicans ATCC 64124; 7.8 µg/mL (≈ 11.1 µM) in [1]; 31.2 µg/mL (≈ 44.2 µM) in [2]; 31.2 µg/mL (≈ 44.2 µM) in experiment [3]; 31.2 µg/mL (≈ 44.2 µM) in experiment [8]. Moreover, the “MIC (MIC-2)” value in [9] was 31.2 µg/mL (≈ 44.2 µM). Moreover, the “MIC (MIC-2) in µM (parentheses)” value in experiment [7] was 0.71 µM (≈ 0.501 µg/mL); with C. albicans ATCC 64124, above 88.6 µM; in experiment [1], 11.1 µM (≈ 7.83 µg/mL); in experiment [2], 44.2 µM (≈ 31.2 µg/mL); in experiment [3], 44.2 µM (≈ 31.2 µg/mL); in [8], 44.2 µM (≈ 31.2 µg/mL). In [9], the “MIC (MIC-2) in µM (parentheses)” value is 44.2 µM (≈ 31.2 µg/mL). In addition, the “MIC (MIC-0)” value in [10] is 0.195 µg/mL (≈ 0.276 µM). Moreover, in experiment [10], the “MIC (MIC-0) in µM (parentheses)” value was 0.28 µM (≈ 0.198 µg/mL).

Consider `CC[C@@H]([C@H](C)O)n1ncn(-c2ccc(N3CCN(c4ccc(OC[C@@H]5CO[C@@](Cn6cncn6)(c6ccc(F)cc6F)C5)cc4)CC3)cc2)c1=O` [POS, posaconazole], for which the MIC was 0.24 µg/mL in [5] (read-out: MIC (MIC-0)), 0.34 µM in experiment [5] (setting [11]), 0.48 µg/mL in experiment [6] (read-out: MIC (MIC-0)) and 0.68 µM in [6] (setting [11]). For the same compound, the “MIC (MIC-2)” value was 0.5 µg/mL (≈ 0.713 µM) in experiment [7]; above 62.5 µg/mL with C. albicans ATCC 64124; 7.8 µg/mL (≈ 11.1 µM) in [1]; 31.2 µg/mL (≈ 44.5 µM) in experiment [2]; 31.2 µg/mL (≈ 44.5 µM) in experiment [3]; 15.6 µg/mL (≈ 22.3 µM) in experiment [8]. In addition, in [9], the “MIC (MIC-2)” value is reported as 15.6 µg/mL (≈ 22.3 µM). Moreover, the “MIC (MIC-2) in µM (parentheses)” value in experiment [7] is given as 0.71 µM (≈ 0.498 µg/mL); with C. albicans ATCC 64124 it was above 89.3 µM; in experiment [1], 11.1 µM (≈ 7.78 µg/mL); in experiment [2], 44.5 µM (≈ 31.2 µg/mL); in experiment [3], 44.5 µM (≈ 31.2 µg/mL); in [8], 22.3 µM (≈ 15.6 µg/mL). For the same compound, the “MIC (MIC-2) in µM (parentheses)” value in experiment [9] was 22.3 µM (≈ 15.6 µg/mL). Also, the “MIC (MIC-0)” value in experiment [10] is 0.195 µg/mL (≈ 0.278 µM). For the same compound, the “MIC (MIC-0) in µM (parentheses)” value in experiment [10] is on record as 0.28 µM (≈ 0.196 µg/mL).

The values are drawn from PMC5060091 (ChemMedChem, 2016).
